The target in assay [1] is T1, Hypoxia-inducible factor 1-alpha (Homo sapiens, UniProt Q16665). Briefly: Inhibition of hypoxia-induced HIF1alpha transcriptional activity in human HeLa cells expressing HRE-Luc after 12 hrs by luciferase reporter gene assay. It counts as cell-based. On the technique in general: A reporter such as luciferase makes a cellular process visible.
Target sequence in this assay (Q16665 whole entry): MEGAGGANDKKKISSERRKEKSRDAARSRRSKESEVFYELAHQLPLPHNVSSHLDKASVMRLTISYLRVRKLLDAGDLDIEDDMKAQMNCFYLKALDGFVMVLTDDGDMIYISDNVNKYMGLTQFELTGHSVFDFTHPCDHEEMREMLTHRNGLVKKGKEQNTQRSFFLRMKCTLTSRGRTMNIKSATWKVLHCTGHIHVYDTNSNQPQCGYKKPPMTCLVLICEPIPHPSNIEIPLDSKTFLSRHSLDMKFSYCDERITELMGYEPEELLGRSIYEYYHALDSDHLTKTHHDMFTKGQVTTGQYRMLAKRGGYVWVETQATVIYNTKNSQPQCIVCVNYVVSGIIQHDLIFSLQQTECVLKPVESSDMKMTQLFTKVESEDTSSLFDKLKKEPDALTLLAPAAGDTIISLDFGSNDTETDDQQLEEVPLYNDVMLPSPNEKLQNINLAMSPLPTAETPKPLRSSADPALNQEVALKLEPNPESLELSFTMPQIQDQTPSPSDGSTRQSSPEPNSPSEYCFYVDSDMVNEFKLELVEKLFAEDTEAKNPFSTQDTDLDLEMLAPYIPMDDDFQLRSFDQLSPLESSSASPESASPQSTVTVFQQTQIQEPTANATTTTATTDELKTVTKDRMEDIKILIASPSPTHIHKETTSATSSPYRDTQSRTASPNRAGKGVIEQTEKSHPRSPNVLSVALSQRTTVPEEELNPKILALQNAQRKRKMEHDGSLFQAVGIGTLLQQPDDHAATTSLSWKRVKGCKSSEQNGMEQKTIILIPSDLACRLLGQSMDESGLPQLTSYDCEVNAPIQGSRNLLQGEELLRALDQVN
Another assay has as its system HepG2. As to the kind of experiment: Cytotoxicity against human HepG2 cells after 72 hrs by MTT assay. It counts as functional, cell-based. The conditions noted are these: HepG2, 72 h. The gist of the method: (§1)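 Cells exposed to compound at 0.1–30 μM for 72 h; viability read by MTT assay.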
Assay [2] deals with T1, Hypoxia-inducible factor 1-alpha. Briefly: Inhibition of hypoxia-induced HIF1alpha transcriptional activity in human HeLa cells expressing HRE-Luc at 30 uM after 12 hrs by luciferase reporter gene assay. It counts as cell-based. The procedure, abridged: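 Reporter HeLa cells stably carrying HRE-firefly luciferase plus CMV-renilla luciferase, incubated 12 h with compound under 1% oxygen. Supernatant removed, then dual luciferase assay. Triplicate samples, mean ± SD.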
Target sequence in this assay (Q16665 whole entry, looked up): as the sequence (Q16665 whole entry) above

The subject of assay [3] is HeLa. As to the kind of experiment: Cytotoxicity against human HeLa cells after 72 hrs by MTT assay. It counts as functional, cell-based. The procedure, abridged: as §1
(Tetrazolium assays rely on reduction of a dye to a coloured formazan, in cell work by metabolically active cells.)

The next assay has as its system HCT-116. As to the kind of experiment: Cytotoxicity against human HCT116 cells after 72 hrs by MTT assay. The note with it: HCT-116, 72 h. It counts as functional, cell-based. The gist of the method:
as §1

The next assay deals with PC-3. Briefly: Cytotoxicity against human PC3 cells after 72 hrs by MTT assay. It counts as functional, cell-based. The conditions noted are these: PC-3, 72 h. The gist of the method: as §1
In assay [4] the test system is HeLa. The note with it: Homo sapiens, 0.1 to 10 uM.
In assay [5] the test system is HeLa. The note with it: Homo sapiens, 0.001 to 1 uM.
In assay [6] the test system is HeLa. The note with it: Homo sapiens, 1 uM.
The test system of assay [7] is HeLa. As to the kind of experiment: Inhibition of hypoxia-induced HIF1alpha nuclear translocation in human HeLa cells at 30 uM after 4 hrs by immunofluorescence analysis. It counts as functional, cell-based. The gist of the method:
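Under 1% oxygen, HeLa cells incubated 4 h with compound. HIF-1α localization imaged by immunofluorescence with specific antibody; nuclei stained with DAPI.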

In assay [8] the test system is HeLa. Briefly: Inhibition of hypoxia-induced HIF1alpha accumulation in human HeLa cells at 30 uM after 4 hrs by Western blot analysis. It counts as functional, cell-based. The gist of the method:
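HeLa cells under hypoxia (1% oxygen) treated with compound for 4 h at a range of concentrations. HIF-1α protein detected by immunoblot with specific antibody, tubulin as internal control.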
On the technique in general: A western blot detects proteins with antibodies after separation by electrophoresis.

The structures appear in SMILES notation. Calls of active or inactive are those of the source. The calls are words filed in the database; no cut-off is given here.

In the case of `c1ccc(Nc2[nH]nc3c2Cc2ccccc2-3)cc1`, the IC50 (in general, the concentration that inhibits the measured activity by half) in [1] was above 30 µM.
Turning to `COc1cc2c(cc1OC)-c1n[nH]c(Nc3ccccc3)c1C2`, the IC50 in the assay with HepG2 was 0.24 µM; with HeLa [3], below 0.1 µM; in the assay with HCT-116, below 0.1 µM; in assay [1], above 30 µM; in the assay on PC-3 it was 0.72 µM. Moreover, the inhibition (usually the relative decrease from the control value, in per cent) in assay [2] stood at 0%.
For the compound `c1ccc(Nc2n[nH]c3c2Cc2cc4c(cc2-3)OCO4)cc1`, the IC50 came to 11.2 µM in the assay with HepG2, 8.5 µM in the assay on HeLa [3], 5.2 µM in the assay on HCT-116 and 22.3 µM in the assay on PC-3. This compound also returned an inhibition in assay [2] of 28%.
Turning to `COc1ccc(Nc2n[nH]c3c2Cc2ccccc2-3)cc1`, the IC50 in the assay with HepG2 was found to be 9.1 µM; in the assay with HeLa [3], 2.6 µM; in the assay with HCT-116 it was 3.1 µM; in assay [1], 1.4 µM; in the assay on PC-3 it was 28.8 µM.
With `c1ccc2c(c1)Cc1c-2n[nH]c1Nc1ccc2c(c1)OCCO2`, in assay [1], it took 0.014 µM to reach half-maximal inhibition (IC50).
The same measure, in the same setting: as for `c1ccc(Nc2[nH]nc3c2Cc2cc4c(cc2-3)OCO4)cc1`, the figure is above 30 µM.
`COc1ccc2c(c1)Cc1c-2n[nH]c1Nc1ccccc1`: the IC50 in the assay with HepG2 was below 0.1 µM; in the assay with HeLa [3] it was below 0.1 µM; in the assay with HCT-116, below 0.1 µM; in [1], above 30 µM; in the assay with PC-3, below 0.1 µM. Further, the inhibition in assay [2] worked out at 28%.
As for `c1ccc2c(c1)Cc1c(Nc3ccc4c(c3)OCCO4)n[nH]c1-2`, the half-inhibitory concentration (IC50) in the assay with HepG2 was 3.7 µM; with HeLa [3], 1.8 µM; with HCT-116, 2.1 µM; with PC-3, 25.4 µM. For the same compound, the inhibition result in the assay on HeLa [4], in the assay on HeLa [5] and with HeLa [6] was “inactive” in each case.
In the case of `COc1ccc2c(c1)-c1n[nH]c(Nc3ccccc3)c1C2`, the IC50 with HepG2 was 15.4 µM; with HeLa [3] it was 13.4 µM; in the assay on HCT-116, 1.5 µM; in [1], above 30 µM; in the assay with PC-3, above 30 µM. The compound also had an inhibition in assay [2] of 18%.
For `c1ccc2c(c1)Cc1c-2n[nH]c1Nc1ccc2c(c1)OCO2`, the IC50 turned out to be 12.7 µM in the assay on HepG2; 5.8 µM in the assay on HeLa [3]; 6.9 µM in the assay on HCT-116; 0.27 µM in assay [1]; 23.7 µM with PC-3.
`COc1cccc2c1-c1[nH]nc(Nc3ccccc3)c1C2`: the IC50 in the assay on HepG2 is 0.75 µM; in the assay with HeLa [3], 0.57 µM; in the assay on HCT-116 it was 0.57 µM; in assay [1] it was above 30 µM; in the assay on PC-3, 3.2 µM. Besides, in assay [2], the inhibition stood at 3%.
As for `COc1cccc2c1Cc1c-2n[nH]c1Nc1ccccc1`, the IC50 with HepG2 is 5.2 µM; with HeLa [3] it was 1.6 µM; in the assay with HCT-116, 2.3 µM; in [1], above 30 µM; with PC-3, 21.7 µM. The compound also came in with an inhibition in assay [2] of 41%.
Take `COc1cccc2c1Cc1c(Nc3ccc4c(c3)OCCO4)n[nH]c1-2`: the IC50 with HepG2 is 7 µM; in the assay on HeLa [3], 2.1 µM; in the assay on HCT-116, 5.9 µM; in [1] it was 0.034 µM; in the assay on PC-3 it was 6.9 µM.
As for `COC(=O)c1ccc(O)c(NC(=O)COc2ccc(C34CC5CC(CC(C5)C3)C4)cc2)c1`, the IC50 with HepG2 is above 30 µM; with HeLa [3], above 30 µM; in the assay with HCT-116, above 30 µM; in assay [1], 21 µM; with PC-3, above 30 µM. The inhibition entry in the assay on HeLa [7] and with HeLa [8] was “Active” throughout.
As to `COc1ccc(Nc2n[nH]c3c2Cc2ccccc2-3)cc1OC`, the IC50 was 3.8 µM in the assay with HepG2; 1.8 µM with HeLa [3]; 0.73 µM in the assay with HCT-116; 3.2 µM in assay [1]; above 30 µM with PC-3.
As for `OCc1ccc(-c2nn(Cc3ccccc3)c3ccccc23)o1`, the IC50 was 2.2 µM in the assay with HepG2, 29.3 µM in the assay on HeLa [3], 2.2 µM in the assay with HCT-116 and above 30 µM in the assay with PC-3.
Turning to `Nc1ccc(NC(=O)Nc2cccc3c2C(=O)c2c-3n[nH]c2-c2ccc3c(c2)OCO3)cc1`, in assay [1], it took 0.214 µM to reach half-maximal inhibition (IC50). That is a sub-micromolar value.
Turning to `c1ccc(Nc2n[nH]c3c2Cc2ccccc2-3)cc1`, the IC50 with HepG2 was 24.2 µM; with HeLa [3], 17.6 µM; with HCT-116, 17.5 µM; in the assay with PC-3 it was above 30 µM. This compound had an inhibition in assay [2] of 0%.
With `COc1cccc(Nc2n[nH]c3c2Cc2ccccc2-3)c1`, the IC50 with HepG2 is 6.8 µM; in the assay with HeLa [3], 2.9 µM; with HCT-116, 2.2 µM; in [1] it was 6.1 µM; in the assay on PC-3, above 30 µM.
